ChEMBL document CHEMBL1154676, “Synthetic mRNA splicing modulator compounds with in vivo antitumor activity” (J Med Chem, 2009)

Legend:
[1] = system: Mus musculus; assay: Toxicity in NOD/SCID mouse assessed as weight loss at 5 to 50 mg/kg, iv and po for 5 days after 1 week; assay type: organism-based; set-up: dose 5-50 mg/kg, route oral; conditions: in vivo, 168 h
[2] = system: SK-MEL-2; assay: Cytotoxicity against human SK-MEL-2 cells after 72 hrs by XTT assay; assay type: functional, cell-based; conditions: SK-MEL-2, 72 h
Summary of the method: (§1)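 Cells grown at 37 °C, 5% CO2; HFF in DMEM with 10% FBS, PrEC in prostate epithelial growth medium. Adherent lines seeded overnight, suspension lines same day; compounds diluted from DMSO stocks into media at various final concentrations, 72 h exposure. XTT reagent added 4 h, absorbance 490 nm (reference 690 nm). Growth as % of vehicle; IC50 from sigmoidal dose-response fit; mean ± SEM, three independent experiments.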

[3] = system: OVCAR-8; assay: Growth inhibition of human OVCAR8 cells by sulforhodamine B assay; assay type: functional
[4] = system: Mus musculus; assay: Toxicity in NOD/SCID mouse assessed as complete blood counts level at 5 to 50 mg/kg, […] for 5 days; assay type: organism-based; set-up: dose 5-50 mg/kg; conditions: in vivo, po, 120 h
[5] = system: SK-MEL-5; assay: Growth inhibition of human SK-MEL-5 cells by sulforhodamine B assay; assay type: functional
[6] = system: Mus musculus; assay: Toxicity in NOD/SCID mouse assessed as globulin level at 5 to 50 mg/kg, […] for 5 days; assay type: organism-based; set-up: dose 5-50 mg/kg; conditions: in vivo, po, 120 h
[7] = system: Mus musculus; assay: Toxicity in NOD/SCID mouse assessed as change in alkaline phosphatase level at 5 to 50 mg/kg, iv and po for 5 days; assay type: organism-based; set-up: dose 5-50 mg/kg, route oral; conditions: in vivo, 120 h
[8] = Cytotoxicity against human SJ-GBM2 cells after 72 hrs by XTT assay; assay type: functional, cell-based; summary of the method: as §1
[9] = system: T47D; assay: Growth inhibition of human T47D cells by sulforhodamine B assay; assay type: functional
[10] = system: NCI-H226; assay: Growth inhibition of human NCI-H226 cells by sulforhodamine B assay; assay type: functional
[11] = system: PANC-1; assay: Cytotoxicity against human PANC1 cells after 72 hrs by XTT assay; assay type: functional, cell-based; conditions: PANC-1, 72 h; summary of the method: as §1
[12] = Cytotoxicity against human BT-3 cells after 72 hrs by XTT assay; assay type: functional, cell-based; conditions: BT-3, 72 h; summary of the method: as §1
[13] = system: Mus musculus; assay: Toxicity in NOD/SCID mouse assessed as leukopenia at 5 to 50 mg/kg, […] for 5 days; assay type: organism-based; set-up: dose 5-50 mg/kg; conditions: in vivo, po, 120 h
[14] = system: Mus musculus; assay: Toxicity in NOD/SCID mouse assessed as total bilirubin level at 5 to 50 mg/kg, iv and po for 5 days; assay type: organism-based; set-up: dose 5-50 mg/kg, route oral; conditions: in vivo, 120 h
[15] = system: Malme-3M; assay: Growth inhibition of human MALME-3M cells by sulforhodamine B assay; assay type: functional
[16] = system: Mus musculus; assay: Toxicity in NOD/SCID mouse assessed as albumin level at 5 to 50 mg/kg, iv and po for 5 days; assay type: organism-based; set-up: dose 5-50 mg/kg, route oral; conditions: in vivo, 120 h
[17] = system: HT-29; assay: Growth inhibition of human HT-29 cells by sulforhodamine B assay; assay type: functional
[18] = system: PC-3; assay: Cytotoxicity against human PC3 cells after 72 hrs by XTT assay; assay type: functional, cell-based; conditions: PC-3, 72 h; summary of the method: as §1
[19] = system: EKVX; assay: Growth inhibition of human EKVX cells by sulforhodamine B assay; assay type: functional
[20] = system: TK-10; assay: Growth inhibition of human TK10 cells by sulforhodamine B assay; assay type: functional
[21] = system: OVCAR-5; assay: Growth inhibition of human OVCAR5 cells by sulforhodamine B assay; assay type: functional
[22] = system: SK-MEL-28; assay: Growth inhibition of human SK-MEL-28 cells by sulforhodamine B assay; assay type: functional
[23] = system: SK-OV-3; assay: Growth inhibition of human SKOV3 cells by sulforhodamine B assay; assay type: functional
[24] = system: CCRF-CEM; assay: Growth inhibition of human CCRF-CEM cells by sulforhodamine B assay; assay type: functional
[25] = system: SF-539; assay: Growth inhibition of human SF539 cells by sulforhodamine B assay; assay type: functional
[26] = Cytotoxicity against human BT-14 cells after 72 hrs by XTT assay; assay type: functional, cell-based; conditions: BT-14, 72 h; summary of the method: as §1
[27] = system: UO-31; assay: Growth inhibition of human UO31 cells by sulforhodamine B assay; assay type: functional
[28] = system: SN12C; assay: Growth inhibition of human SN12C cells by sulforhodamine B assay; assay type: functional
[29] = system: HCC 2998; assay: Growth inhibition of human HCC2998 cells by sulforhodamine B assay; assay type: functional
[30] = system: HOP-92; assay: Growth inhibition of human HOP92 cells by sulforhodamine B assay; assay type: functional
[31] = system: MV4-11; assay: Cytotoxicity against human MV4-11 cells after 72 hrs by XTT assay; assay type: functional, cell-based; conditions: MV4-11, 72 h; summary of the method: as §1
[32] = system: K562; assay: Growth inhibition of human K562 cells by sulforhodamine B assay; assay type: functional
[33] = system: Mus musculus; assay: Toxicity in NOD/SCID mouse assessed as potassium level at 5 to 50 mg/kg, […]; assay type: organism-based; set-up: dose 5-50 mg/kg, route oral; conditions: in vivo, po, 120 h
[34] = Cytotoxicity against human NB1643 cells after 72 hrs by XTT assay; assay type: functional, cell-based; conditions: NB-1643, 72 h; summary of the method: as §1
[35] = system: SF-268; assay: Growth inhibition of human SF268 cells by sulforhodamine B assay; assay type: functional
[36] = system: MOLT-4; assay: Growth inhibition of human MOLT4 cells by sulforhodamine B assay; assay type: functional
[37] = system: UACC-257; assay: Growth inhibition of human UACC257 cells by sulforhodamine B assay; assay type: functional
[38] = system: SK-MEL-2; assay: Growth inhibition of human SK-MEL-2 cells by sulforhodamine B assay; assay type: functional
[39] = system: MDA-MB-231; assay: Growth inhibition of human MDA-MB-231 cells by sulforhodamine B assay; assay type: functional
[40] = system: Mus musculus; assay: Toxicity in NOD/SCID mouse assessed as amylase level at 5 to 50 mg/kg, iv and po for 5 days; assay type: organism-based; set-up: dose 5-50 mg/kg, route oral; conditions: in vivo, 120 h
[41] = read-out: Log10GI50 (converted)
[42] = read-out: Log10LC50 (converted)

In the case of `CC(/C=C/[C@@H]1C[C@]2(CO2)CC(C)(C)O1)=C\C[C@H]1CC[C@@H](NC(=O)/C=C\[C@H](C)OC(=O)C(C)C)CC1`, the Activity [1] is reported as “Non-toxic”, the IC50 [2] is reported as 0.29 µM and the GI50 [3, 41] is reported as 0.24 µM. For the same molecule, the CC50 [3, 42] was greater than 100 µM, the TGI ([3]; read-out: Log10TGI (converted)) was greater than 100 µM and the Activity [4] was “Non-toxic”. The GI50 [5, 41] was 0.316 µM, the CC50 [5, 42] was 10.2 µM and the TGI ([5]; read-out: Log10TGI (converted)) was 1.95 µM. The Activity [6] was “Non-toxic”, the Activity [7] was “Non-toxic” and the IC50 [8] was 0.9 µM. The GI50 [9, 41] was 0.389 µM, the CC50 [9, 42] was greater than 100 µM and the TGI ([9]; read-out: Log10TGI (converted)) was 14.5 µM. The GI50 [10, 41] was 2.45 µM, the CC50 [10, 42] was greater than 100 µM and the TGI ([10]; read-out: Log10TGI (converted)) was greater than 100 µM. The IC50 [11] was 3.87 µM, the IC50 [12] was 4.41 µM and the Activity [13] was “Non-toxic”. The Activity [14] was “Non-toxic”, the GI50 [15, 41] was 1.38 µM and the CC50 [15, 42] was greater than 100 µM. For the same molecule, the TGI ([15]; read-out: Log10TGI (converted)) was 61.7 µM, the Activity [16] was “Non-toxic” and the GI50 [17, 41] was 0.191 µM. For the same molecule, the CC50 [17, 42] was greater than 100 µM, the TGI ([17]; read-out: Log10TGI (converted)) was 10 µM and the IC50 [18] was 2.2 µM. For the same molecule, the GI50 [19, 41] was 0.676 µM, the CC50 [19, 42] was greater than 100 µM and the TGI ([19]; read-out: Log10TGI (converted)) was 12.9 µM. For the same molecule, the GI50 [20, 41] was 0.457 µM, the CC50 [20, 42] was greater than 100 µM and the TGI ([20]; read-out: Log10TGI (converted)) was 7.94 µM. The GI50 [21, 41] was 8.32 µM, the CC50 [21, 42] was greater than 100 µM and the TGI ([21]; read-out: Log10TGI (converted)) was greater than 100 µM. It also gave a GI50 [22, 41] of 0.324 µM, a CC50 [22, 42] greater than 100 µM and a TGI ([22]; read-out: Log10TGI (converted)) of 6.46 µM. For the same molecule, the GI50 [23, 41] was 0.912 µM, the CC50 [23, 42] was greater than 100 µM and the TGI ([23]; read-out: Log10TGI (converted)) was greater than 100 µM. It also gave a GI50 [24, 41] of 0.0479 µM, a CC50 [24, 42] greater than 100 µM and a TGI ([24]; read-out: Log10TGI (converted)) greater than 100 µM. It also gave a GI50 [25, 41] of 0.372 µM, a CC50 [25, 42] greater than 100 µM and a TGI ([25]; read-out: Log10TGI (converted)) of 18.6 µM. For the same molecule, the IC50 [26] was 1.34 µM, the GI50 [27, 41] was 3.98 µM and the CC50 [27, 42] was greater than 100 µM. The TGI ([27]; read-out: Log10TGI (converted)) was greater than 100 µM, the GI50 [28, 41] was 1.23 µM and the CC50 [28, 42] was greater than 100 µM. The TGI ([28]; read-out: Log10TGI (converted)) was greater than 100 µM, the GI50 [29, 41] was 3.47 µM and the CC50 [29, 42] was greater than 100 µM. The TGI ([29]; read-out: Log10TGI (converted)) was greater than 100 µM, the GI50 [30, 41] was 0.575 µM and the CC50 [30, 42] was greater than 100 µM. For the same molecule, the TGI ([30]; read-out: Log10TGI (converted)) was greater than 100 µM, the IC50 [31] was 0.3 µM and the GI50 [32, 41] was 0.0457 µM. The CC50 [32, 42] was greater than 100 µM, the TGI ([32]; read-out: Log10TGI (converted)) was greater than 100 µM and the Activity [33] was “Non-toxic”. The IC50 [34] was 0.23 µM, the GI50 [35, 41] was 0.263 µM and the CC50 [35, 42] was greater than 100 µM. For the same molecule, the TGI ([35]; read-out: Log10TGI (converted)) was greater than 100 µM, the GI50 [36, 41] was 0.0479 µM and the CC50 [36, 42] was greater than 100 µM. It also gave a TGI ([36]; read-out: Log10TGI (converted)) of 5.62 µM, a GI50 [37, 41] of 3.63 µM and a CC50 [37, 42] greater than 100 µM. For the same molecule, the TGI ([37]; read-out: Log10TGI (converted)) was 45.7 µM, the GI50 [38, 41] was 0.257 µM and the CC50 [38, 42] was greater than 100 µM. For the same molecule, the TGI ([38]; read-out: Log10TGI (converted)) was 3.55 µM, the GI50 [39, 41] was 0.955 µM and the CC50 [39, 42] was greater than 100 µM. The TGI ([39]; read-out: Log10TGI (converted)) was greater than 100 µM and the Activity [40] was “Non-toxic”.
